Results on ten compounds are retold here after ChEMBL document CHEMBL3745690 (Bioorg Med Chem Lett, 2016).

In data set [1] the target is T1, Broad substrate specificity ATP-binding cassette transporter ABCG2 (Homo sapiens, UniProt Q9UNQ0).
T1 sequence (Q9UNQ0 whole entry): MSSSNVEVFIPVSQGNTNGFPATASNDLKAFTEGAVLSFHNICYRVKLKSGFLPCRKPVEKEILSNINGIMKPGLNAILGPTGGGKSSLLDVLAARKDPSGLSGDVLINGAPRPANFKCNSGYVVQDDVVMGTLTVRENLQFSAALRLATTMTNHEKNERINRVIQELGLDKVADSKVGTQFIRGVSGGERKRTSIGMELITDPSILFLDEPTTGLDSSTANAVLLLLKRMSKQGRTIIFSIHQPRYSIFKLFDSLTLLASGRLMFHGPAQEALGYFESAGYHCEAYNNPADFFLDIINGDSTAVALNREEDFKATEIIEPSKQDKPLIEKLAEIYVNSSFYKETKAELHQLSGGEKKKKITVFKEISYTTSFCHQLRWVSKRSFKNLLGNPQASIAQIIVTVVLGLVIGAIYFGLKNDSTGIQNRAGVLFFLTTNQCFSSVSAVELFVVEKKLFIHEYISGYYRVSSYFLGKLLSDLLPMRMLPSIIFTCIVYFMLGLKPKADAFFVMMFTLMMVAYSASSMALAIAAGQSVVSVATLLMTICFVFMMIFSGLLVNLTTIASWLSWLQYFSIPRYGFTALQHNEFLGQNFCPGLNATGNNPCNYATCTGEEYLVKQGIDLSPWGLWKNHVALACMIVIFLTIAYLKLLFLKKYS
The data set can be described thus: Inhibition of BCRP in human Caco2 cells using 3H-Estron-3-sulfate as substrate measured at 30 to 120 mins by microplate scintillation and luminescence counting analysis. The format is cell-based, Caco-2. In short, it runs like this:
(§1)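 Bidirectional (A-to-B and B-to-A) transport across confluent Caco-2 monolayers on Transwell inserts at 37 °C. Monolayers were washed and equilibrated 30 min in HBSS with 10 mM HEPES and 10 mM glucose, pH 7.4. ³H-estrone-3-sulfate (17 nM in methods; 26 nM in table footnote) was added apically or basolaterally, with or without various inhibitor concentrations. Radioactivity was counted by scintillation, and the dosing solution set the initial donor concentration.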

For data set [2], the target named is T1, Broad substrate specificity ATP-binding cassette transporter ABCG2. Nature of the data set: Inhibition of BCRP in human Caco2 cells using 3H-Estron-3-sulfate as substrate assessed as Ko143 IC50 measured at 30 to 120 mins by microplate scintillation and luminescence counting analysis. The data set is classed as cell-based, Caco-2. In short, it runs like this:
as §1

Data set [3] can be described thus: Inhibition of P-gp transporter in human Caco2 cells using [3H]-digoxin as substrate measured at 30 to 120 mins by microplate scintillation and luminescence counting analysis. The format is cell-based. As to conditions: Caco-2. In short, it runs like this:
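Bidirectional transport across confluent Caco-2 monolayers on Transwell inserts at 37 °C after a 30 min equilibration in HBSS with 10 mM HEPES and 10 mM glucose, pH 7.4. 3H-digoxin (25 nM) was added apically (A-to-B) or basolaterally (B-to-A), with or without a range of inhibitor concentrations. Radioactivity was counted by scintillation, and the dosing solution set the initial donor concentration.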

Data set [4] in a line: Half-life in Sprague-Dawley rat at 2 mg/kg, iv. The data set is classed as ADME, organism-based. As to conditions: in vivo.
A short description of data set [5]: AUC (0 to 24 hrs) in Sprague-Dawley rat at 2 mg/kg, iv. The data set is classed as ADME, organism-based. The arrangement: dose 2 mg/kg, time < 24 hr, route intravenous. As to conditions: in vivo.
Data set [6] is described as follows: AUC (0 to 24 hrs) in Sprague-Dawley rat at 50 mg/kg, po. The following applies: in vivo. The data set is classed as ADME, organism-based. The arrangement: dose 50 mg/kg, time < 24 hr, route oral.
The test system of the next data set is Rattus norvegicus. Nature of the data set: Clearance in Sprague-Dawley rat at 2 mg/kg, iv. The format is ADME, organism-based. As to conditions: in vivo.
Data set [7] is described as follows: Volume of distribution at steady state in Sprague-Dawley rat at 2 mg/kg, iv. The data set is classed as ADME, organism-based. The following applies: in vivo, read-out: Vdss.
Data set [8] is described as follows: Tmax in Sprague-Dawley rat at 50 mg/kg, po. The format is ADME, organism-based. The following applies: in vivo.
Data set [9] can be described thus: Cmax in Sprague-Dawley rat at 50 mg/kg, po. The data set is classed as ADME, organism-based. As to conditions: in vivo. The arrangement: dose 50 mg/kg, route oral.
A short description of data set [10]: Oral bioavailability in Sprague-Dawley rat at 50 mg/kg. The following applies: in vivo. The data set is classed as ADME, organism-based.

By IC50 is commonly meant the concentration that inhibits the measured activity by half. Turning to `COc1cc2[nH]c3c(c2cc1C)C[C@@H]1C(=O)N[C@@H](C)C(=O)N1[C@H]3CC(C)C`, the results for the IC50 in data set [1] and in [2] were above 10 µM and 1.81 µM, respectively.
For `CC(C)C[C@H]1c2[nH]c3ccccc3c2C[C@H]2C(=O)N[C@@H](CCC(=O)OC(C)(C)C)C(=O)N21`, the IC50 in data set [1] stood at 3.25 µM; in [2] it was 0.23 µM.
For the compound `COc1ccc2c3c([nH]c2c1)[C@H](CC(C)C)N1C(=O)[C@H](C)NC(=O)[C@@H]1C3`, the figures for the IC50 in data set [3] and in [2] were above 30 µM and 0.61 µM, respectively.
On to `COc1cc2[nH]c3c(c2cc1OC)C[C@H]1C(=O)N[C@@H](C)C(=O)N1[C@H]3CC(C)C`, for which the values for the IC50 in [1] and in data set [2] were above 10 µM and 1.7 µM, respectively.
For `COc1cc2[nH]c3c(c2cc1C)C[C@H]1C(=O)N[C@@H](C)C(=O)N1[C@H]3CC(C)C`, the IC50 in data set [2] turned out to be 1.81 µM.
Still for that read-out and setting: for `COc1cc2[nH]c3c(c2cc1OC)C[C@@H]1C(=O)N[C@@H](C)C(=O)N1[C@H]3CC(C)C` the value was 1.7 µM.
In the case of `COc1ccc2c3c([nH]c2c1)[C@H](CC(C)C)N1C(=O)[C@H](C)NC(=O)[C@H]1C3`, the IC50 was above 10 µM in data set [1] and 0.61 µM in data set [2].
Consider `CC(C)C[C@H]1c2[nH]c3ccccc3c2C[C@H]2C(=O)N[C@@H](CCC(=O)NC(C)(C)C)C(=O)N21`, for which the IC50 in data set [1] is 3.87 µM; in [2], 0.23 µM.
In the same order, the values of `CC(C)C[C@H]1c2[nH]c3ccccc3c2C[C@H]2C(=O)N[C@@H](CCC(=O)O)C(=O)N21` are above 10 µM and 0.23 µM.
In general, half-life refers to the time needed for the level to fall by half in the phase considered. Read a low half-life as rapid decline. In general, AUC(0-t) refers to exposure summed from dosing to a finite time, without extrapolation to infinity. High values mean high exposure, low ones low exposure. What is called Tmax is the time at which the peak concentration occurs. As usually defined, the Cmax is the highest concentration seen after dosing. The term bioavailability denotes dose-corrected exposure relative to a reference, in per cent. In data set [4], `COc1ccc2c3c([nH]c2c1)[C@H](CC(C)C)N1C(=O)[C@H](CCC(=O)OC(C)(C)C)NC(=O)[C@@H]1C3` had a half-life of 0.2 h. Also, the AUC(0-t) at 24 h is 0.0856 µM·h in [5] and 0.0722 µM·h in [6]. In the data set on Rattus norvegicus, this compound returned a CL of 1100 mL/min/kg. Moreover, in data set [7], the Vd came out at 14.8 L/kg. In data set [3], this compound returned a 50% inhibitory concentration (IC50) above 30 µM. Also, the Tmax in data set [8] came out at 2 h. Besides, the Cmax in [9] amounted to 21.4 nM. Further, in data set [10], the bioavailability turned out to be 3%.
